Assays:
Schistosoma mansoni [1] = test: Concentration required to kill 50% of 42 day old worms 5 days after drug treatment.; type: functional, organism-based; conditions: Puerto Rican, 120 h
Method in brief: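 Adult S. mansoni were perfused from CD1 mice 6 weeks post-infection and washed. They were cultured 3 pairs per well in 1 mL DMEM with 2 mM glutamine, penicillin/streptomycin and 10% FCS […] at 37 °C, 5% CO2. Viability of individual worms was scored on day 5 (120 h).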

Schistosoma mansoni [2] = test: Concentration required to kill 50% of 21 day old worms 5 days after drug treatment.; type: functional, organism-based; conditions: Puerto Rican, 120 h
Method in brief: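 Juvenile S. mansoni (Puerto Rican strain) were perfused from CD1 mice 3 weeks post-infection and washed. They were cultured 6–8 per well in 200 µL DMEM with 2 mM glutamine, penicillin/streptomycin and 10% FCS at 37 °C, 5% CO2. Viability of individual worms was scored on day 5 after dosing (120 h).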

[3] = Mean time to peak plasma concentration in Swiss albino male mice at […] per compound (administered orally in a mixture of 5 compounds to 3 mice) assessed by LCMS/MS.; type: ADME, organism-based; conditions: mouse, po
[4] = Mean plasma concentration at 4h in Swiss albino male mice at […] per compound (administered orally in a mixture of 5 compounds to 3 mice) assessed by LCMS/MS.; type: ADME, organism-based; conditions: mouse, po
[5] = Concentration required to kill 50% HepG2 cells as detected by MTT staining; type: toxicity, cell-based; conditions: homo sapiens, read-out: TC50 (the source's name)
[6] = Mean half-life in Swiss albino male mice at 1 mg/kg per compound (administered iv in a mixture of 5 compounds to 3 mice) assessed by LCMS/MS.; type: ADME, organism-based; conditions: mouse, in vivo
Method in brief: (§1)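 Male Swiss albino mice (~30 g), 3 per experiment, mostly dosed as mixtures of 5 compounds iv via the lateral tail vein. Vehicle: 10% DMSO/90% 50 mM Na2HPO4 with 0.5% Tween-80. Plasma stored at −20 °C and quantified by LC-MS after acetonitrile precipitation.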

[7] = Mean observed clearance in Swiss albino male mice at 1 mg/kg per compound (administered iv in a mixture of 5 compounds to 3 mice) assessed by LCMS/MS.; type: ADME, organism-based; conditions: male, Swiss albino, mouse, in vivo, read-out: Clearance (converted)
Method in brief: as §1, with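 “Tween-80. Blood sampled at 5, 15, 30 min and 1, 2, 4, 8, 24 h.” for “Tween-80.”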

[8] = Mean oral bioavailability in Swiss albino male mice at […] per compound (administered in a mixture of 5 compounds to 3 mice) assessed by LCMS/MS.; also: dose 2.5 mg/kg; type: ADME, organism-based; conditions: mouse, in vivo
[9] = Mean AUC inf in Swiss albino male mice at 1 mg/kg per compound (administered iv in a mixture of 5 compounds to 3 mice) assessed by LCMS/MS.; type: ADME, organism-based; conditions: male, Swiss albino, mouse, in vivo
Method in brief: as §1, with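 “Tween-80. Blood sampled at 5, 15, 30 min and 1, 2, 4, 8, 24 h.” for “Tween-80.”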

[10] = Mean volume of distribution at steady state in Swiss albino male mice at 1 mg/kg per compound (administered iv in a mixture of 5 compounds to 3 mice) assessed by LCMS/MS.; type: ADME, organism-based; conditions: mouse, in vivo, read-out: Volume; method in brief: as §1
[11] = Mean plasma concentration at 24h in Swiss albino male mice at […] per compound (administered orally in a mixture of 5 compounds to 3 mice) assessed by LCMS/MS.; type: ADME, organism-based; conditions: mouse, po
[12] = Partition coefficient of compound between n-octanol and PBS (pH7.4); type: physicochemical; conditions: octanol/water, pH 7.4
Method in brief: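 Shake-flask method using octanol and PBS pH 7.4, each pre-saturated with the other. Compound was shaken 2 h at 850 rpm, 25 °C, then the phases were separated by centrifugation and both layers diluted and analysed by LC-MS/MS. LogD = log(octanol AUC × relative dilution / buffer AUC).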

[13] = male, Swiss albino, read-out: Bioavailability

Structure (SMILES)	EC50 (Schistosoma mansoni [1])	EC50 (Schistosoma mansoni [2])	other results
CC(C)c1nc2cnc(-c3ccc(F)c(C(F)(F)F)c3)cn2c1-c1ccc2[nH]cnc2c1F	904 nM	658 nM	–
CC(C)c1nn2cnc(-c3ccc(F)c(C(F)(F)F)c3)cc2c1-c1ccc2[nH]ncc2c1F	–	–	Tmax [3]: 2 h; concentration at 4 h [4]: 332 ng/mL
CC(C)Oc1cccc(-c2cn3c(-c4ccc5[nH]ncc5c4F)c(C(F)(F)F)nc3cn2)c1	17.3 nM	26.4 nM	CC50 [5]: 13200 nM
Cc1noc(C)c1-c1cn2c(-c3ccc(O)cc3)cnc2cn1	–	> 25000 nM	half-life [6]: 0.0609 h; clearance [7]: 140 mL/min/kg; bioavailability [8, 13]: 0.01%; Tmax [3]: 0.01 h; AUC(0-inf) [9]: 61.2 ng·h/mL; Vd [10]: 0.493 L/kg
Fc1ccc(-c2cn3c(-c4ccc5[nH]ncc5c4F)c(C(F)(F)F)nc3cn2)cc1C1CC1	12 nM	19.3 nM	half-life [6]: 2.82 h; clearance [7]: 31.5 mL/min/kg; bioavailability [8, 13]: 135%; concentration at 24 h [11]: 6.53 ng/mL; Tmax [3]: 0.67 h; AUC(0-inf) [9]: 270 ng·h/mL; Vd [10]: 4.45 L/kg; concentration at 4 h [4]: 131 ng/mL; CC50 [5]: 10500 nM
COc1cc(O)ccc1-c1c(C(C)C)nc2cnc(-c3cccc(C(F)(F)F)c3)cn12	918 nM	1050 nM	–
Cc1c(-c2c(C(F)(F)F)nc3cnc(-c4ccc(F)c(C(F)(F)F)c4)cn23)ccc2[nH]ncc12	–	760 nM	half-life [6]: 23.6 h; clearance [7]: 4.3 mL/min/kg; bioavailability [8, 13]: 65.2%; concentration at 24 h [11]: 98.1 ng/mL; Tmax [3]: 0.667 h; AUC(0-inf) [9]: 2000 ng·h/mL; Vd [10]: 7.87 L/kg; concentration at 4 h [4]: 250 ng/mL
CC(C)c1nc2cnc(-c3cccc(Br)c3)cn2c1-c1ccc2[nH]ncc2c1F	36 nM	26.6 nM	–
CC(C)c1nc2cnc(-c3ccc(F)c(C(F)(F)F)c3)cn2c1-c1c(F)ccc(O)c1F	455 nM	320 nM	–
COc1cc(-c2c(C)nc3cnc(-c4cccc(C(F)(F)F)c4)cn23)ccc1O	< 640 nM	1270 nM	–
Fc1ccc(-c2cn3c(-c4ccc5[nH]ncc5c4F)c(C(F)(F)F)nc3cn2)cc1C1CCC1	45.8 nM	59.1 nM	half-life [6]: 2.2 h; clearance [7]: 35.7 mL/min/kg; bioavailability [8, 13]: 121%; concentration at 24 h [11]: 3.2 ng/mL; Tmax [3]: 1.33 h; AUC(0-inf) [9]: 230 ng·h/mL; Vd [10]: 3.77 L/kg; concentration at 4 h [4]: 123 ng/mL; CC50 [5]: 6090 nM
Oc1cc(F)c(-c2c(CC(F)(F)F)nc3cnc(-c4ccc(F)c(C(F)(F)F)c4)cn23)c(F)c1	79.3 nM	139 nM	–
CC(C)Oc1cc(-c2cn3c(-c4ccc5[nH]ncc5c4F)c(C(F)(F)F)nc3cn2)ccc1F	–	–	Lipophilicity [12]: 5.47 =; bioavailability [8]: 152%; Tmax [3]: 0.67 h; AUC(0-inf) [9]: 340 ng·h/mL; concentration at 4 h [4]: 185 ng/mL; CC50 [5]: 9250 nM
Fc1ccc(-c2cn3c(-c4ccc5[nH]ncc5c4F)c(C4CC4)nc3cn2)cc1C(F)(F)C(F)(F)F	23.2 nM	36.8 nM	–
Cc1nc2cnc(-c3ccc(F)c(S(F)(F)(F)(F)F)c3)cn2c1-c1ccc2[nH]ncc2c1F	26.2 nM	77 nM	–
COc1c(O)cccc1-c1c(C(C)C)nc2cnc(-c3cccc(C(F)(F)F)c3)cn12	1760 nM	1320 nM	–
CC(C)c1cc(-c2cn3c(-c4ccc5[nH]ncc5c4F)c(C(F)(F)F)nc3cn2)ccn1	37 nM	91.7 nM	CC50 [5]: 9530 nM
Fc1ccc(-c2cn3c(-c4ccc5[nH]ncc5c4F)c(C(F)(F)F)nc3cn2)cc1Br	47.9 nM	34.4 nM	–
C#CCOc1cc(-c2cn3c(-c4ccc5[nH]ncc5c4F)c(C(F)(F)F)nc3cn2)ccc1F	10.4 nM	21 nM	–
Oc1ccc(-c2cnc3cnc(-c4cnc(-c5ccccc5)o4)cn23)cc1	–	> 25000 nM	–
COc1cccc(-c2nnc3ccc(-c4cccc(OC(C)C)c4)cn23)c1	–	> 25000 nM	–
COc1ccc(-c2nnc3ccc(-c4ccc5c(c4)OCCO5)cn23)cc1OC	–	> 25000 nM	–
COc1ccc(-c2nnc3ccc(-c4cccc(C(C)C)c4)cn23)cc1O	–	9740 nM	–
COc1ccc(-c2nnc3ccc(-c4cnc5[nH]ncc5c4)cn23)cc1OC	–	> 25000 nM	–
CC(C)c1cccc(-c2ccc3nnc(-c4ccnn4C)n3c2)c1	–	> 25000 nM	–
Cn1cccc(-c2cn3c(-c4ccc(O)cc4)cnc3cn2)c1=O	–	> 25000 nM	–
CC(C)Oc1cccc(-c2ccc3nnc(-c4ccc([S@+](C)[O-])cc4)n3c2)c1	–	> 25000 nM	–
CNC(=O)c1cccc(-c2cn3c(-c4ccc(OC)cc4)cnc3cn2)c1	–	> 25000 nM	–
CN(C)S(=O)(=O)c1cccc(-c2cn3c(-c4ccc(O)cc4)cnc3cn2)c1	–	> 25000 nM	–
CCOc1cccc(-c2cn3c(-c4ccc(O)cc4)cnc3cn2)c1F	–	15600 nM	–

— ChEMBL document CHEMBL4651341, “The discovery of a novel series of compounds with single-dose efficacy against juvenile and adult Schistosoma species” (PLoS Negl Trop Dis, 2021)
